Results taken from ChEMBL document CHEMBL2169798, “Discovery of a Plasmodium falciparum glucose-6-phosphate dehydrogenase 6-phosphogluconolactonase inhibitor (R,Z)-N-((1-ethylpyrrolidin-2-yl)methyl)-2-(2-fluorobenzylidene)-3-oxo-3,4-dihydro-2H-benzo[b][1,4]thiazine-6-carboxamide (ML276) that reduces parasite growth in vitro” (J Med Chem, 2012).

What was measured:
[1] = biological target: Glucose-6-phosphate 1-dehydrogenase (Homo sapiens, UniProt P11413); assay: Inhibition of human glucose-6-phosphate dehydrogenase after 90 mins by resazurin/diaphorasecoupled assay
Sequence of Glucose-6-phosphate 1-dehydrogenase (Homo sapiens, UniProt P11413) (P11413 whole entry): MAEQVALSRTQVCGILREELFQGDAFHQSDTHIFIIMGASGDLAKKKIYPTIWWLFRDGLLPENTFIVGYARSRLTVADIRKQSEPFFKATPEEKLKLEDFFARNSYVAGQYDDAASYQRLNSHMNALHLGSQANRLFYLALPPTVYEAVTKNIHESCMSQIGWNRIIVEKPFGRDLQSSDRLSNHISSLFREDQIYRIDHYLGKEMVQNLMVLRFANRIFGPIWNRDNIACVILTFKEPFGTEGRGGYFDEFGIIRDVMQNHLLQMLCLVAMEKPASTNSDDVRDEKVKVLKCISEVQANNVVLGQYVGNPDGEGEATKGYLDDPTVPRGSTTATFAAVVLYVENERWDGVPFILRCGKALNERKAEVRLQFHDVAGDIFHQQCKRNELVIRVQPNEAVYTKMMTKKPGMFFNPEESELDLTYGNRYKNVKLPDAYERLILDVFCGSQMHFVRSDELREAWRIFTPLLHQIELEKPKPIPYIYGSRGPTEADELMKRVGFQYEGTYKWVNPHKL
Method in brief: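 Dose response with a top final concentration of […] and 0.8% final DMSO, in 50 mM Tris pH 7.5, 0.005% Tween 20 and 1 mg/mL BSA. The enzyme solution held 0.05 μg/mL hG6PD. The substrate solution held 0.64 mM G6P, 12 μM NADP+, 6.6 mM MgCl2, 2 U/mL diaphorase and 0.28 mM resazurin.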

[2] = biological target: T1, Glucose-6-phosphate 1-dehydrogenase (Plasmodium falciparum, UniProt Q25856); assay: Inhibition of Plasmodium falciparum glucose-6-phosphate dehydrogenase after 2 hrs by resazurin/diaphorasecoupled assay
T1 sequence (Q25856 whole entry): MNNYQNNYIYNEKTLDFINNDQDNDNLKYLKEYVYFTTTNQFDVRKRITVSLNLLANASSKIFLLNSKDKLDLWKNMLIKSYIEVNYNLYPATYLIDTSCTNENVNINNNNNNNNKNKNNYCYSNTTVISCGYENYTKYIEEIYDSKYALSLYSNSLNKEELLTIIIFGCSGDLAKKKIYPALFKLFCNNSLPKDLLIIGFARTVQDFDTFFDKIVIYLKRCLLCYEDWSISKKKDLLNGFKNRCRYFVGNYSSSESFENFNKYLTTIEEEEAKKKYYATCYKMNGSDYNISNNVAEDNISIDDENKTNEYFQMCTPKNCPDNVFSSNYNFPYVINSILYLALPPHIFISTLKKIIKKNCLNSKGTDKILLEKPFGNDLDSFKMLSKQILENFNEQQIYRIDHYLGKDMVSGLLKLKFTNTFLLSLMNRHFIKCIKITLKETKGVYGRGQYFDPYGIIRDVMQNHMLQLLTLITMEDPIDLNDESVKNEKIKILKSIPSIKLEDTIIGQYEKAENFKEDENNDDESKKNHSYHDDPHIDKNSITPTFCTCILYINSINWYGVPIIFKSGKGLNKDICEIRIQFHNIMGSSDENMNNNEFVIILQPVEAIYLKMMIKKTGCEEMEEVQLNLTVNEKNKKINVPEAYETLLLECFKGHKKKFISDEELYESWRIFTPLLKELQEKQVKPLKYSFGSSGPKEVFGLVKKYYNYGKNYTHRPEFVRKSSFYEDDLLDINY

[3] = biological target: T1, Glucose-6-phosphate 1-dehydrogenase; assay: Inhibition of Plasmodium falciparum glucose-6-phosphate dehydrogenase after 45 mins by orthogonal assay
Method in brief: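 Direct NADPH read without coupling: PfGluPho (0.4 μg/mL enzyme solution) in 50 mM Tris pH 7.5, 0.005% Tween 20, 1 mg/mL BSA; substrate 40 μM G6P, 6 μM NADP+, 6.6 mM MgCl2.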

Row | Compound | IC50 [1] | IC50 [2] | IC50 [3]
1 | CN1CCCC1CCNC(=O)c1ccc2c(c1)NC(=O)/C(=C/c1ccccc1F)S2 (configuration not stated) | > 80 µM | 22.7 µM | 45.2 µM
2 | O=C1Nc2cc(C(=O)NCCN3CCCCCC3)ccc2S/C1=C\c1ccccc1Cl | > 80 µM | 40.9 µM | > 80 µM
3 | CCN1CCCC1CNC(=O)c1ccc2c(c1)NC(=O)/C(=C/c1cccc(F)c1)S2 (configuration not stated) | > 80 µM | – | –
4 | CCN(CC)CCNC(=O)c1ccc2c(c1)NC(=O)/C(=C/c1ccccc1F)S2 (stereo in doubt; 22) | > 80 µM | 6.9 µM | 4.8 µM
5 | COc1cccc(/C=C2\Sc3ccc(C(=O)NCCN4CCCCCC4)cc3NC2=O)c1 | > 80 µM | > 80 µM | 58.5 µM
6 | CCN1CCCC1CNC(=O)c1ccc2c(c1)NC(=O)/C(=C/c1cccc(F)c1F)S2 (configuration not stated) | > 80 µM | – | –
7 | O=C1Nc2cc(C(=O)NCCN3CCCC3)ccc2S/C1=C\c1ccccc1F (stereo in doubt; 28) | > 80 µM | – | –
8 | NC1CCN(C(=O)c2ccc3c(c2)NC(=O)/C(=C/c2ccccc2F)S3)C1 (configuration not stated) | > 80 µM | 45 µM | 35 µM
9 | O=C1Nc2cc(C(=O)NCC3CCCN3)ccc2S/C1=C\c1ccccc1F (configuration not stated) | > 80 µM | – | –
10 | COc1ccc(/C=C2\Sc3ccc(C(=O)NCCN(C)C)cc3NC2=O)cc1 | > 80 µM | > 80 µM | > 80 µM
11 | CCN1CCCC1CNC(=O)c1ccc2c(c1)NC(=O)CS2 (configuration not stated) | – | > 80 µM | –
12 | Cc1cccc(/C=C2\Sc3ccc(C(=O)NCCN4CCCC4)cc3NC2=O)c1 | > 80 µM | 11.8 µM | 8.8 µM
13 | COc1ccc(/C=C2\Sc3ccc(C(=O)NCCN4CCCCCC4)cc3NC2=O)cc1 | > 80 µM | > 80 µM | > 80 µM
14 | CN(C)CCNC(=O)c1ccc2c(c1)NC(=O)/C(=C/c1cccc(Cl)c1)S2 | > 80 µM | 60 µM | 43.6 µM
15 | COc1ccc(/C=C2\Sc3ccc(C(=O)NCCN4CCCC4)cc3NC2=O)cc1 | > 80 µM | 49.7 µM | > 80 µM
16 | CCN1CCCC1CNC(=O)c1ccc2c(c1)NC(=O)/C(=C/c1ccccc1OC)S2 (configuration not stated) | > 80 µM | 9.79 µM | 11.3 µM
17 | O=C1Nc2cc(C(=O)NCCN3CCCCC3)ccc2S/C1=C\c1ccccc1F | > 80 µM | 21.6 µM | 24 µM
18 | CCCN1CCCC1CNC(=O)c1ccc2c(c1)NC(=O)/C(=C/c1ccccc1F)S2 (configuration not stated) | > 80 µM | – | –
19 | CC(C)(C)OC(=O)N1CCCC1CNC(=O)c1ccc2c(c1)NC(=O)/C(=C/c1ccccc1F)S2 (configuration not stated) | > 80 µM | > 80 µM | 24.4 µM
20 | CCN1CCCC1CNC(=O)c1ccc2c(c1)NC(=O)/C(=C/c1ccccc1Cl)S2 (configuration not stated) | > 80 µM | 2.56 µM | 3.3 µM
21 | CCN1CCCC1CNC(=O)c1ccc2c(c1)NC(=O)/C(=C/c1ccccc1C)S2 (configuration not stated) | > 80 µM | 5.93 µM | 5.01 µM
22 | CCN1CCCC1CNC(=O)c1ccc2c(c1)NC(=O)/C(=C/c1ccc(C)cc1)S2 (configuration not stated) | > 80 µM | – | –
23 | O=C1Nc2cc(C(=O)NCc3ccccc3)ccc2S/C1=C\c1ccccc1F | > 80 µM | > 80 µM | > 80 µM
24 | CN(C)CCNC(=O)c1ccc2c(c1)NC(=O)/C(=C/c1ccccc1F)S2 (stereo in doubt; 17) | > 80 µM | – | –

Row | Compound | IC50 [1] | IC50 [2] | IC50 [3]
25 | CCN1CCCC1CNC(=O)c1ccc2c(c1)NC(=O)/C(=C/c1c(F)cccc1F)S2 (configuration not stated) | > 80 µM | – | –
26 | CCN(CC)CCNC(=O)c1ccc2c(c1)NC(=O)/C(=C/c1cccc(C)c1)S2 | > 80 µM | – | –
27 | CCN(CC)CCNC(=O)c1ccc2c(c1)NC(=O)/C(=C/c1ccccc1)S2 | > 80 µM | 8.8 µM | 18.4 µM
28 | CCN1CCCC1CNC(=O)c1ccc2c(c1)NC(=O)/C(=C/c1ccc(F)cc1)S2 (configuration not stated) | > 80 µM | 1.41 µM | 2.06 µM
29 | CCN(CC)CCNC(=O)c1ccc2c(c1)NC(=O)/C(=C/c1ccccc1Cl)S2 | > 80 µM | 16.2 µM | 44.9 µM
30 | CN(C)c1ccccc1CNC(=O)c1ccc2c(c1)NC(=O)/C(=C/c1ccccc1F)S2 | > 80 µM | > 80 µM | 67.8 µM
31 | O=C1Nc2cc(C(=O)NCCCN3CCCC3)ccc2S/C1=C\c1ccccc1 | > 80 µM | 9.3 µM | 22.3 µM
32 | CN(C)CCNC(=O)c1ccc2c(c1)NC(=O)/C(=C/c1ccccc1F)S2 (stereo in doubt; 16) | > 80 µM | – | –
33 | CCN1CCCC1CNC(=O)c1ccc2c(c1)NC(=O)C(Cc1ccccc1F)S2 (configuration not stated) | > 80 µM | > 80 µM | –
34 | CCN1CCCC1CNC(=O)c1ccc2c(c1)NC(=O)/C(=C/c1ccccc1F)S2 (racemic) | > 80 µM | 1.75 µM | 1.37 µM
35 | CCCN(CCC)CCNC(=O)c1ccc2c(c1)NC(=O)/C(=C/c1ccc(C)cc1)S2 | > 80 µM | > 80 µM | 45.9 µM
36 | O=C1Nc2cc(C(=O)NCCN3CCCC3)ccc2S/C1=C\c1ccccc1Cl | > 80 µM | 11.1 µM | > 80 µM
37 | CCCN(CCC)CCNC(=O)c1ccc2c(c1)NC(=O)/C(=C/c1ccccc1)S2 | > 80 µM | > 80 µM | 27.2 µM
38 | O=C1Nc2cc(C(=O)NCCN3CCOCC3)ccc2S/C1=C\c1ccccc1F | > 80 µM | > 80 µM | > 80 µM
39 | CCN1CCCC1CNC(=O)c1ccc2c(c1)NC(=O)/C(=C/c1cccc3ccccc13)S2 (configuration not stated) | > 80 µM | 4.28 µM | 4.2 µM
40 | CCN(CC)CCNC(=O)c1ccc2c(c1)NC(=O)/C(=C/c1ccccc1F)S2 (stereo in doubt; 21) | > 80 µM | 7.4 µM | 9.4 µM
41 | O=C1Nc2cc(C(=O)NCCN3CCCCCC3)ccc2S/C1=C\c1ccccc1F | > 80 µM | 46.6 µM | 11 µM
42 | CCN1CCCC1CNC(=O)c1ccc2c(c1)NC(=O)/C(=C/c1ccccc1)S2 (configuration not stated) | > 80 µM | – | –
43 | CCN(CC)CCNC(=O)c1ccc2c(c1)NC(=O)/C(=C/c1ccc(OC)c(OC)c1)S2 | > 80 µM | 60 µM | 24.5 µM
44 | CCN1CCC[C@H]1CNC(=O)c1ccc2c(c1)NC(=O)/C(=C/c1ccccc1F)S2 | > 80 µM | 6.6 µM | 4.7 µM
45 | CCN1CCCC1CNC(=O)c1ccc2c(c1)NC(=O)/C(=C/c1ccc3ccccc3c1)S2 (configuration not stated) | > 80 µM | 2.39 µM | 2.88 µM
46 | O=C1Nc2cc(C(=O)NCCCN3CCCC3)ccc2S/C1=C\c1cccc(Cl)c1 | > 80 µM | – | –
47 | O=C1Nc2cc(C(=O)NCCN3CCCC3)ccc2S/C1=C\c1ccccc1F (stereo in doubt; 29) | > 80 µM | – | –
